Results collected from several papers.
Protocols differ between the studies behind these lines.
Organism: Salmonella enterica
Effect on: microbial growth

`NC[C@H]1O[C@H](O[C@H]2[C@H](O)[C@@H](O[C@H]3O[C@H](CO)[C@@H](O)[C@H](N)[C@H]3O)[C@H](N)C[C@@H]2N)[C@H](N)C[C@@H]1O` has an MIC of 150 µg/mL (ATCC14028).
For `Cc1cc(NS(=O)(=O)c2ccc(N)cc2)no1`, the MIC was 64 µg/mL (20 h, pH 7).
`C/C(=N\NC(=N)N)c1ccc(Oc2ccc(/C(C)=N/NC(=N)N)cc2)cc1.Cl.Cl` has an MIC of 54.9 µg/mL (ATCC14028).
With `O=C(Nc1ccc2c(c1)OC(F)(F)O2)Nc1ccc(Cl)c(C(F)(F)F)c1` the MIC was > 100 µM (TYPHIMURIUM).
`C[C@@H](O)[C@H]1C(=O)N2C(C(=O)O)=C(S[C@@H]3CN[C@H](C(=O)N(C)C)C3)[C@H](C)[C@H]12` gave an MIC of ≤ 0.5 µg/mL (broth dilution; CHOLERAESUIS; clinical isolate).
`COc1cc(Cc2cnc(N)nc2N)cc(OC)c1OC` gave an MIC of 0.25 µg/mL (20 h, pH 7.2).
With `CNC(=O)c1cc(Oc2ccc(NC(=O)Nc3ccc(Cl)c(C(F)(F)F)c3)cc2)ccn1` the MIC was > 100 µM (TYPHIMURIUM).
The MIC of `O=C(O)c1cn(C2CC2)c2cc(N3CCNCC3)c(F)cc2c1=O` is reported as 0.0156 µg/mL (20 h, pH 7.2).
The MIC of `CC1(C)S[C@@H]2[C@H](NC(=O)[C@H](N)c3ccccc3)C(=O)N2[C@H]1C(=O)O` is reported as 8 µg/mL (broth dilution).
The MIC of `CN(C)[C@@H]1C(O)=C(C(N)=O)C(=O)[C@@]2(O)C(O)=C3C(=O)c4c(O)cccc4[C@@](C)(O)[C@H]3C[C@@H]12` is reported as 8 µg/mL (ATCC14028 TYPHIMURIUM).
`Cl.N=C(N)N/N=C/c1ccc(-c2ccc(/C=N/Nc3ccccc3Cl)cc2)cc1` gave an MIC of > 215 µg/mL (ATCC14028).
